Measured values published in ChEMBL document CHEMBL4325893, “Synthesis and antibacterial profiles of targeted triclosan derivatives” (2019).
Values after ≈ are worked out from the molar mass of the structure shown.

Legend:
[1] = system: Aeromonas hydrophila; assay: Antibacterial activity against Aeromonas hydrophila OCC 778 after 18 hrs; format: functional; conditions: OCC 778, 18 h
Method in brief: (§1)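 Broth microdilution in Nutrient Broth No. 2; stocks in ethanol diluted to 0.01–128 µg/ml (triclosan) or 0.25–256 µg/ml (glycosides). Overnight 37 °C NB2 cultures diluted 1 in 10^4 in saline and added to the dilutions. Incubation at 37 °C with agitation, OD read every 15 min; MIC is the lowest concentration preventing any OD rise after 18 h.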

[2] = system: Citrobacter freundii; assay: Antibacterial activity against Citrobacter freundii OCC 851 after 18 hrs; format: functional; conditions: OCC 851, 18 h; method in brief: as §1
[3] = system: Cronobacter sakazakii; assay: Antibacterial activity against Cronobacter sakazakii 29544 after 18 hrs; format: functional; conditions: Cronobacter sakazakii, 29544, 18 h; method in brief: as §1
[4] = system: Klebsiella aerogenes; assay: Antibacterial activity against Enterobacter aerogenes ATCC 13048 after 18 hrs; format: functional; conditions: ATCC 13048, 18 h; method in brief: as §1
[5] = Antibacterial activity against Enterobacter cloacae ATCC 13047 after 18 hrs; format: functional, Enterobacter cloacae subsp. cloacae; conditions: ATCC 13047, 18 h; method in brief: as §1
[6] = system: Escherichia coli; assay: Antibacterial activity against Escherichia coli ATCC 8739 after 18 hrs; format: functional; conditions: ATCC 8739, 18 h; method in brief: as §1
[7] = system: Escherichia coli; assay: Antibacterial activity against Escherichia coli ATCC 10536 after 18 hrs; format: functional; conditions: ATCC 10536, 18 h; method in brief: as §1
[8] = system: Escherichia coli; assay: Antibacterial activity against Escherichia coli ATCC 11775 after 18 hrs; format: functional; method in brief: as §1
[9] = system: Escherichia coli; assay: Antibacterial activity against Escherichia coli ATCC 25922 after 18 hrs; format: functional; conditions: ATCC 25922, 18 h; method in brief: as §1
[10] = system: Escherichia coli; assay: Antibacterial activity against Escherichia coli ATCC 35218 after 18 hrs; format: functional; conditions: ATCC 35218, 18 h; method in brief: as §1
[11] = system: Escherichia coli; assay: Antibacterial activity against Escherichia coli 700728 after 18 hrs; format: functional; conditions: Escherichia coli, 700728, 18 h; method in brief: as §1
[12] = system: Escherichia coli; assay: Antibacterial activity against Escherichia coli NCTC 13216 after 18 hrs; format: functional; conditions: NCTC 13216, 18 h; method in brief: as §1
[13] = system: Escherichia coli; assay: Antibacterial activity against Escherichia coli OCC 122 after 18 hrs; format: functional; conditions: OCC 122, 18 h; method in brief: as §1
[14] = system: Escherichia hermannii; assay: Antibacterial activity against Escherichia hermannii 33650 after 18 hrs; format: functional; conditions: Atlantibacter hermannii, 33650, 18 h; method in brief: as §1
[15] = system: Hafnia alvei; assay: Antibacterial activity against Hafnia alvei 13337 after 18 hrs; format: functional; conditions: Hafnia alvei, 13337, 18 h; method in brief: as §1
[16] = system: Klebsiella aerogenes; assay: Antibacterial activity against Klebsiella aerogenes NCTC 8167 after 18 hrs; format: functional; conditions: NCTC 8167, 18 h; method in brief: as §1
[17] = system: Klebsiella pneumoniae; assay: Antibacterial activity against Klebsiella pneumoniae ATCC 10031 after 18 hrs; format: functional; conditions: ATCC 10031, 18 h; method in brief: as §1
[18] = system: Proteus mirabilis; assay: Antibacterial activity against Proteus mirabilis ATCC 12453 after 18 hrs; format: functional; conditions: ATCC 12453, 18 h; method in brief: as §1
[19] = system: Proteus vulgaris; assay: Antibacterial activity against Proteus vulgaris OCC 195 after 18 hrs; format: functional; conditions: OCC 195, 18 h; method in brief: as §1
[20] = system: Pseudomonas aeruginosa; assay: Antibacterial activity against Pseudomonas aeruginosa ATCC 27853 after 18 hrs; format: functional; conditions: ATCC 27853, 18 h; method in brief: as §1
[21] = system: Klebsiella pneumoniae; assay: Antibacterial activity against Klebsiella pneumoniae ATCC 13883 after 18 hrs; format: functional; conditions: ATCC 13883, 18 h; method in brief: as §1
[22] = system: Citrobacter freundii; assay: Antibacterial activity against Citrobacter freundii 8090 after 18 hrs; format: functional; conditions: Citrobacter freundii, 8090, 18 h; method in brief: as §1
[23] = system: Serratia marcescens; assay: Antibacterial activity against Serratia marcescens OCC 217 after 18 hrs; format: functional; conditions: OCC 217, 18 h; method in brief: as §1
[24] = system: Bacillus cereus; assay: Antibacterial activity against Bacillus cereus ATCC 14579 after 18 hrs; format: functional; conditions: ATCC 14579, 18 h; method in brief: as §1
[25] = system: Bacillus subtilis; assay: Antibacterial activity against Bacillus subtilis NCTC 10073 after 18 hrs; format: functional; conditions: NCTC 10073, 18 h; method in brief: as §1
[26] = system: Enterococcus faecalis; assay: Antibacterial activity against Enterococcus faecalis ATCC 29212 after 18 hrs; format: functional; conditions: ATCC 29212, 18 h; method in brief: as §1
[27] = system: Enterococcus faecalis; assay: Antibacterial activity against Enterococcus faecalis ATCC 33186 after 18 hrs; format: functional; conditions: ATCC 33186, 18 h; method in brief: as §1
[28] = system: Enterococcus faecium; assay: Antibacterial activity against Enterococcus faecium ATCC 19434 after 18 hrs; format: functional; conditions: ATCC 19434, 18 h; method in brief: as §1

Compound: O[C@@H]1[C@H](Oc2cc(Cl)ccc2Oc2ccc(Cl)cc2Cl)OC[C@@H](O)[C@H]1O
- MIC [1]: > 256 µg/mL
- MIC [2]: 64 µg/mL (≈ 152 µM)
- MIC [3]: 128 µg/mL (≈ 304 µM)
- MIC [4]: 128 µg/mL (≈ 304 µM)
- MIC [5]: 16 µg/mL (≈ 37.9 µM)
- MIC [6]: 8 to 32 µg/mL (≈ 19 to 75.9 µM)
- MIC [7]: 8 to 32 µg/mL (≈ 19 to 75.9 µM)
- MIC [8]: 8 to 32 µg/mL (≈ 19 to 75.9 µM)
- MIC [9]: 8 to 32 µg/mL (≈ 19 to 75.9 µM)
- MIC [10]: 8 to 32 µg/mL (≈ 19 to 75.9 µM)
- MIC [11]: 8 to 32 µg/mL (≈ 19 to 75.9 µM)
- MIC [12]: 8 to 32 µg/mL (≈ 19 to 75.9 µM)
- MIC [13]: 8 to 32 µg/mL (≈ 19 to 75.9 µM)
- MIC [14]: 32 µg/mL (≈ 75.9 µM)
- MIC [15]: 4 µg/mL (≈ 9.49 µM)
- MIC [16]: 32 µg/mL (≈ 75.9 µM)
- MIC [17]: 4 µg/mL (≈ 9.49 µM)
- MIC [18]: 32 µg/mL (≈ 75.9 µM)
- MIC [19]: 128 µg/mL (≈ 304 µM)
- MIC [20]: > 256 µg/mL
- MIC [21]: 4 µg/mL (≈ 9.49 µM)
- MIC [22]: 64 µg/mL (≈ 152 µM)
- MIC [23]: > 256 µg/mL
- MIC [24]: 128 µg/mL (≈ 304 µM)
- MIC [25]: 128 µg/mL (≈ 304 µM)
- MIC [26]: 256 µg/mL (≈ 607 µM)
- MIC [27]: 256 µg/mL (≈ 607 µM)
- MIC [28]: 256 µg/mL (≈ 607 µM)
